The text below walks through data of ChEMBL document CHEMBL1122350, “Ferric ion sequestering agents. 11. Synthesis and kinetics of iron removal from transferrin of catechoyl derivatives of desferrioxamine B” (J Med Chem, 1983).

The target of experiment [1] is Serotransferrin (Homo sapiens) (UniProt P02787). As to the kind of experiment: Ability to remove iron from human iron transport protein transferrin, at a concentration of 0.1 mM, expressed as % iron removal in 30 minutes. Type of experiment: functional. The gist of the method: (§1)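 Diferric transferrin was made from apotransferrin saturated with fresh Fe(NTA)2^3-, then gel-filtered in 0.1 M NaClO4/0.1 M Tris-HCl pH 7.4 (≥95% saturation by A280/A466 ≤24, A428/A466 = 0.85). The ligand was dissolved in 0.1 M Tris-HCl pH 7.4 with slight heating and mixed 1:1 with transferrin ([Fe2Tf] 2.9 × 10^-5 M) at 25.0 °C. Visible spectra were followed at 466 nm, and % iron removed was read at 30 min.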

Experiment [2] can be described thus: Relative effectiveness at a concentration of 0.1 mM, on removal of Fe from transferrin as compared to Desferal. Type of experiment: functional. A digest of the protocol: (§2)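 Iron removal was measured spectrophotometrically from diferric transferrin (2.9 × 10^-5 M) in 0.1 M Tris-HCl pH 7.4 at 25.0 °C. A rough second-order rate constant k2 was taken as the % iron removed after 30 min divided by the initial ferric transferrin and ligand concentrations. The value is expressed as the ratio to the Desferal k2.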

Experiment [3] concerns the target Serotransferrin (Homo sapiens) (UniProt P02787). Put plainly: Ability to remove iron from transferrin, at a concentration of 0.2 mM, expressed as % iron removal in 30 minutes. The format is functional. The gist of the method:
as §1

The target is the same in experiment [4]. The conditions noted are these: 500 mM.
The target is the same in experiment [5]. Put plainly: Ability to remove iron from human iron transport protein transferrin, at a concentration of 1.2mM, expressed as % iron removal in 30 minutes. The format is functional. A digest of the protocol: as §1
The target is the same in experiment [6]. Put plainly: Ability to remove iron from transferrin, at a concentration of 0.1 mM, expressed as % iron removal in 30 minutes. The settings on record: 0.2 mM; in the assay text read “0.2 mM” for “0.1 mM”. The format is functional. The gist of the method:
as §1

Experiment [7] is described as follows: Relative effectiveness at a concentration of 0.2mM, on removal of Fe from transferrin as compared to Desferal. The format is functional. The gist of the method:
as §2

Experiment [8] deals with Serotransferrin (Homo sapiens) (UniProt P02787). As to the kind of experiment: Ability to remove iron from human iron transport protein transferrin, at a concentration of 20 mM, expressed as % iron removal in 30 minutes. Type of experiment: functional.
The nature of experiment [9]: Relative effectiveness at a concentration of 20 mM, on removal of Fe from transferrin as compared to Desferal. The format is functional.
The target of experiment [10] is Serotransferrin (Homo sapiens) (UniProt P02787). As to the kind of experiment: Ability to remove iron from human iron transport protein transferrin, at a concentration of 0.2 mM, expressed as % iron removal in 30 minutes. Type of experiment: functional. The gist of the method:
as §1

The structures appear in SMILES notation.

Serotransferrin (Homo sapiens), sequence (P02787 whole entry): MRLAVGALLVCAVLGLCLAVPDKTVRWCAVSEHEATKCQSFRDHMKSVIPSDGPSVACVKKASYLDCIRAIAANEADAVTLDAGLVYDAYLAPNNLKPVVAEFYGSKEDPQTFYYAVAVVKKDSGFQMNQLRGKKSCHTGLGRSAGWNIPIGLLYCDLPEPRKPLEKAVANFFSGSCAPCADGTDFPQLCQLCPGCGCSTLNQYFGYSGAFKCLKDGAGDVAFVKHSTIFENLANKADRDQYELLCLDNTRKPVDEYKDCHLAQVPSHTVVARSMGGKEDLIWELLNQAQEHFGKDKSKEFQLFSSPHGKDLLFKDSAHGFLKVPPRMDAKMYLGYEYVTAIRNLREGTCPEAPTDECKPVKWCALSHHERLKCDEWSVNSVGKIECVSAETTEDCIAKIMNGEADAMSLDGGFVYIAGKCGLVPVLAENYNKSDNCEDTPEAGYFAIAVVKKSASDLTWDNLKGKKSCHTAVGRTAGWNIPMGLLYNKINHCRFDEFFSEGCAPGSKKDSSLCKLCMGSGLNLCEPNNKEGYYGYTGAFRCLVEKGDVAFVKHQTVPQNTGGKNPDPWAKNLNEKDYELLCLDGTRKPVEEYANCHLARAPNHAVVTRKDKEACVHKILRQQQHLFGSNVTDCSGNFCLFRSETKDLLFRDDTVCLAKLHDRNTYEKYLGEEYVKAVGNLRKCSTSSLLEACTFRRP

With `CC(=O)N(O)CCCCCNC(=O)CCC(=O)N(O)CCCCCNC(=O)CCC(=O)N(O)CCCCCNC(=O)c1cccc(O)c1O`, in [1], the Fe removed is 2%. Besides, in experiment [2], the Ratio worked out at 180.
Take `O=C(O)CN(CCN(CC(=O)O)CC(=O)O)CC(=O)O`: the Fe removed in [3] turned out to be 0%; in experiment [4], 37%.
Consider `CC(=O)N(O)CCCCCNC(=O)CCC(=O)N(O)CCCCCNC(=O)CCC(=O)N(O)CCCCCNC(=O)c1ccc(C(=O)O)c(O)c1O`, for which the Fe removed in [5] stood at 18%; in experiment [6], 3%. Also, the Ratio in experiment [7] is 130.
In the case of `CC(=O)N(O)CCCCCNC(=O)CCC(=O)N(O)CCCCCNC(=O)CCC(=O)N(O)CCCCCN`, the Fe removed in [8] is 5%. Also, the Ratio in experiment [9] was 1.
Regarding `O=C(N[C@H]1COC(=O)[C@@H](NC(=O)c2cccc(O)c2O)COC(=O)[C@@H](NC(=O)c2cccc(O)c2O)COC1=O)c1cccc(O)c1O`, the Fe removed in experiment [10] is 6%. Besides, the Ratio in experiment [7] stood at 120.
